For 49 compounds, GI50, inhibition and Activity results are on record in ChEMBL document CHEMBL1781902, “Anticancer properties of an important drug lead podophyllotoxin can be efficiently mimicked by diverse heterocyclic scaffolds accessible via one-step synthesis” (2011).

Assay [1] concerns HeLa. Put plainly: Antiproliferative activity against human HeLa cells after 48 hrs by MTT assay. It counts as functional. Put shortly:
(§1)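 Cells were seeded at 2 × 10^4 cells/mL, allowed to adhere 24 h, then exposed 48 h to a concentration series, with DMSO as control. MTT was added for 2 h at 37 °C, formazan dissolved in DMSO and OD read at 490 nm. GI50 is the concentration giving 50% viability loss versus DMSO; 8 replicates, at least two independent experiments, ± SD.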
(In general: Tetrazolium assays rely on reduction of a dye to a coloured formazan, in cell work by metabolically active cells.)

In assay [2] the test system is MCF7. Nature of the assay: Antiproliferative activity against human MCF7 cells after 48 hrs by MTT assay. The note with it: MCF7, 48 h. It counts as functional. The essentials:
as §1

The species named for assay [3] is Bos taurus. Nature of the assay: Inhibition of purified bovine tubulin polymerization assessed as microtubule destabilization at 3 uM after 20 mins by fluorescence spectrophotometric analysis relative to control. The essentials:
(§2)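 Purified bovine tubulin was incubated at 37 °C in buffer with 10% glycerol and 1 mM GTP, each agent in a separate run, against a 0.05% DMSO control. Polymerization was followed by fluorescence spectrophotometry for 20 min, reading every 15 s.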

For assay [4], the system named is Jurkat. Nature of the assay: Induction of apoptosis in human Jurkat cells assessed as cleavage of caspase 3 substrate DEVD-p-nitroanaline 2 hrs by spectrophotometric analysis. Format: functional, cell-based. The essentials: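 Jurkat cells (RPMI-1640, 10% FBS) were treated at 0.1, 0.5 and 1 μM alongside DMSO control. Lysates from 1 × 10^6 cells were normalized by BCA protein assay, then incubated with DEVD-pNA substrate for 2 h at 37 °C. Read at 405 nm and expressed relative to DMSO set as one. Quadruplicates, repeated at least twice.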

Assay [5] is filed under the species Bos taurus. Nature of the assay: Inhibition of purified bovine tubulin polymerization assessed as microtubule destabilization at 25 uM after 20 mins by fluorescence spectrophotometric analysis. The essentials: as §2
The test system of assay [6] is Jurkat. Put plainly: Induction of apoptosis in human Jurkat cells at 5 to 8 nM after 48 hrs by annexinV-propidium iodide staining based FITC analysis. It counts as functional, cell-based. Put shortly:
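Jurkat cells plated at 2 × 10^5 cells/mL were exposed for 48 h across a concentration range. They were pelleted, resuspended in HHB containing CaCl2, propidium iodide and Annexin-V-FITC, and labelled 20 min at 37 °C. Annexin-V-positive cells were scored by flow cytometry as % apoptotic. Triplicates, repeated at least twice, ± SD.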

The test system of assay [7] is HeLa. Put plainly: Antimitotic activity in human HeLa cells assessed as disruption of interphase microtubule organization at 5 nM after 3 hrs by inverted microscopic analysis. Format: functional, cell-based. The essentials: (§3)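 HeLa cells in DMEM with 10% fetal calf serum, pyruvate, bicarbonate and PSF were exposed for 3 h to compound diluted from DMSO stock into medium, carrier 0.1% DMSO. Cells were fixed in methanol at −20 °C, blocked 1 h in PBS with 5% BSA, then stained overnight at 4 °C with anti-tubulin, anti-Hec1 and Hoechst 33342. Imaged by epifluorescence microscopy with structured illumination.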

Assay [8] has as its system HeLa. Put plainly: Antimitotic activity in human HeLa cells assessed as nucleated microtubule at 10 uM after 3 hrs by inverted microscopic analysis. Format: functional, cell-based. Put shortly: as §3
For assay [9], the system named is HeLa. Nature of the assay: Antimitotic activity in human HeLa cells assessed as disruption of mitotic microtubule organization at 5 nM after 3 hrs by inverted microscopic analysis. It counts as functional, cell-based. Put shortly:
as §3

The source made the active and inactive calls. No cut-off for these calls is given here.

For orientation: GI50 means the concentration giving 50% growth inhibition. A high value points to lower sensitivity of the cells.

As to `O=C1OCC2=C1[C@H](c1cc(Br)cc(Br)c1)c1ccc3ccccc3c1N2`, the GI50 in assay [1] and in assay [2] was 9 nM each time.

On to `O=C1OCC2=C1[C@@H](c1cc(Br)cc(Br)c1)c1ccc3ccccc3c1N2`, for which the GI50 came out at 19000 nM in assay [1] and 14000 nM in assay [2].

Regarding `CC(=O)O[C@H]1C(=O)[C@@]2(C)[C@H]([C@H](OC(=O)c3ccccc3)[C@]3(O)C[C@H](OC(=O)[C@H](O)[C@@H](NC(=O)c4ccccc4)c4ccccc4)C(C)=C1C3(C)C)[C@]1(OC(C)=O)CO[C@@H]1C[C@@H]2O`, the inhibition result in assay [3] is “inactive”.

Take `O=C1OCC2=C1C(c1cc(Br)cc(Br)c1)c1cn[nH]c1N2` (racemic): the outcome in [4] was Active. In addition, the GI50 in assay [1] and in assay [2] was 25 nM each time. Moreover, the inhibition result in assay [5] is “Active”.

In the case of `COc1cc(C2C3=C(COC3=O)Nc3[nH]ncc32)cc(OC)c1OC` (racemic), the GI50 amounted to 3000 nM in assay [1] and 250 nM in [2].

With `COc1cc(C2C3=C(COC3=O)Nc3[nH]ncc32)cc(Br)c1OC` (racemic), the GI50 is 750 nM in assay [1] and 250 nM in [2].

Consider `O=C1OCC2=C1C(c1cccc(Br)c1)c1cn[nH]c1N2` (racemic), for which the GI50 in assay [1] was determined as 75 nM; in [2], 100 nM.

With `Cc1n[nH]c2c1C(c1cncc(Br)c1)C1=C(COC1=O)N2` (racemic), the GI50 in assay [1] amounted to 3000 nM; in assay [2], 800 nM.

`O=C1OCC2=C1C(c1cncc(Br)c1)c1cn[nH]c1N2` (racemic): the GI50 in assay [1] came to 75 nM; in [2] it was 15 nM.

For `Cc1n[nH]c2c1C(c1cc(Br)cc(Br)c1)C1=C(COC1=O)N2` (racemic), the GI50 in assay [1] and in assay [2] was 75 nM in each case.

`COc1cc(Br)cc(C2C3=C(COC3=O)Nc3[nH]nc(C)c32)c1O` (racemic): the GI50 in assay [1] was determined as 35 nM; in assay [2], 100 nM.

With `COc1cc(Br)cc(C2C3=C(COC3=O)Nc3[nH]ncc32)c1O` (racemic), the figures for the GI50 in assay [1] and in assay [2] were 25 nM and 30 nM, respectively.

`Cc1n[nH]c2c1C(c1cc(Br)ccc1O)C1=C(COC1=O)N2` (racemic): the values for the GI50 in [1] and in assay [2] were 300 nM and 250 nM, respectively.

Consider `O=C1OCC2=C1C(c1cc(Br)ccc1O)c1cn[nH]c1N2` (racemic), for which the GI50 in [1] worked out at 50 nM; in assay [2], 25 nM.

As to `COc1cccc(C2C3=C(COC3=O)Nc3[nH]ncc32)c1O` (racemic), the GI50 in assay [1] worked out at 2000 nM; in assay [2], 500 nM.

`O=C1OCC2=C1C(c1cc(Br)cc(Br)c1O)c1cn[nH]c1N2` (racemic): the result in assay [4], in [6], in [7], in [8] and in [9] was Active. Further, the GI50 was determined as 20 nM in assay [1] and 10 nM in assay [2]. Further, in [5], the inhibition result was “Active”.

For `O=C1OCC2=C1C(c1cc(Br)cs1)c1cn[nH]c1N2` (racemic), the GI50 in assay [1] is 1150 nM; in assay [2], 740 nM.

Turning to `COc1cc(C2C3=C(COC3=O)Nc3c2ccc2ccccc32)cc(OC)c1OC` (racemic), the GI50 in assay [1] and in [2] was 3 nM each time.

For `O=C1OCC2=C1C(c1cc(Br)cc(Br)c1)c1ccc3ccccc3c1N2` (racemic), the concentration for 50% growth inhibition (GI50) is 16 nM in assay [1] and 14 nM in assay [2].

Turning to `COc1cc(C2C3=C(COC3=O)Nc3c2ccc2ccccc32)cc(Br)c1OC` (racemic), the GI50 in [1] and in assay [2] was 3 nM each time.

For `O=C1OCC2=C1C(c1cc(Br)cc(Br)c1O)c1ccc3ccccc3c1N2` (racemic), the GI50 in [1] stood at 18 nM; in assay [2] it was 21 nM.

As for `COc1cc(Br)cc(C2C3=C(COC3=O)Nc3c2ccc2ccccc32)c1O` (racemic), the GI50 in assay [1] and in assay [2] was 3 nM each time.

Take `O=C1OCC2=C1C(c1cc(Br)ccc1O)c1ccc3ccccc3c1N2` (racemic): the 50% growth inhibitory concentration (GI50) in [1] and in assay [2] was 3 nM in each case.

For the compound `O=C1OCC2=C1C(c1cncc(Br)c1)c1ccc3ccccc3c1N2` (racemic), the GI50 worked out at 7 nM in [1] and 13 nM in assay [2].

With `O=C1OCC2=C1C(c1cc(Br)cs1)c1ccc3ccccc3c1N2` (racemic), the GI50 in assay [1] and in assay [2] was 3 nM each time.

Take `COc1cc(C2C3=C(COC3=O)Nc3c2ccc2ccc(O)cc32)cc(OC)c1OC` (racemic): the values for the concentration for 50% growth inhibition (GI50) in assay [1] and in [2] were 2 nM and 3 nM, respectively.

As to `O=C1OCC2=C1C(c1cc(Br)cc(Br)c1)c1ccc3ccc(O)cc3c1N2` (racemic), the results for the GI50 in [1] and in [2] were 6 nM and 3 nM, respectively.

Consider `COc1cc(C2C3=C(COC3=O)Nc3c2ccc2ccc(O)cc32)cc(Br)c1OC` (racemic), for which the 50% growth inhibitory concentration (GI50) in assay [1] was found to be 2 nM; in assay [2], 3 nM.

For the compound `O=C1OCC2=C1C(c1cc(Br)cc(Br)c1O)c1ccc3ccc(O)cc3c1N2` (racemic), the GI50 in [1] was 7 nM; in [2], 3 nM.

Turning to `COc1cc(Br)cc(C2C3=C(COC3=O)Nc3c2ccc2ccc(O)cc32)c1O` (racemic), the GI50 in assay [1] is 6 nM; in assay [2], 3 nM.

Consider `O=C1OCC2=C1C(c1cc(Br)ccc1O)c1ccc3ccc(O)cc3c1N2` (racemic), for which the GI50 in assay [1] and in assay [2] was 3 nM throughout.

Consider `O=C1OCC2=C1C(c1cncc(Br)c1)c1ccc3ccc(O)cc3c1N2` (racemic), for which the GI50 in assay [1] and in assay [2] was 3 nM in each case.

On to `O=C1OCC2=C1C(c1cc(Br)cs1)c1ccc3ccc(O)cc3c1N2` (racemic), for which the GI50 in assay [1] and in assay [2] was 3 nM in each case.

For `COc1cc(C2C3=C(COC3=O)Nc3c2ccc2c(O)cccc32)cc(OC)c1OC` (racemic), the GI50 in [1] and in assay [2] was 3 nM in each case.

On to `O=C1OCC2=C1C(c1cc(Br)cc(Br)c1)c1ccc3c(O)cccc3c1N2` (racemic), for which the GI50 in assay [1] was 21 nM; in assay [2], 23 nM.

In the case of `Nc1cc2c(c3ccccc13)NC1=C(C(=O)OC1)C2c1cc(Br)cc(Br)c1` (racemic), the GI50 is 21 nM in [1] and 16 nM in assay [2].

Regarding `COc1cc(C2C3=C(COC3=O)Nc3ccc4ccccc4c32)cc(OC)c1OC` (racemic), the concentration for 50% growth inhibition (GI50) was determined as 540 nM in [1] and 121 nM in assay [2].

In the case of `O=C1OCC2=C1C(c1cc(Br)cc(Br)c1)c1c(ccc3ccccc13)N2` (racemic), the figures for the GI50 in assay [1] and in [2] were 420 nM and 201 nM, respectively.

On to `COc1cc(C2C3=C(COC3=O)Nc3cc4c(cc32)CCCC4)cc(OC)c1OC` (racemic), for which the results for the concentration for 50% growth inhibition (GI50) in assay [1] and in assay [2] were 18 nM and 19 nM, respectively.

As for `O=C1OCC2=C1C(c1cc(Br)cc(Br)c1)c1cc3c(cc1N2)CCCC3` (racemic), the figures for the GI50 in assay [1] and in assay [2] were 100 nM and 70 nM, respectively.

As to `COc1cc(C2C3=C(COC3=O)Nc3c2ccc2[nH]ccc32)cc(OC)c1OC` (racemic), the GI50 in assay [1] was found to be 19 nM; in assay [2] it was 22 nM.

As to `O=C1OCC2=C1C(c1cc(Br)cc(Br)c1)c1ccc3[nH]ccc3c1N2` (racemic), the GI50 in [1] was 114 nM; in [2], 21 nM.

With `COc1cc(C2C3=C(COC3=O)Nc3[nH][nH]c(=O)c32)cc(OC)c1OC` (racemic), the concentration for 50% growth inhibition (GI50) in assay [1] and in assay [2] was > 10000 nM in each case.

For the compound `O=C1OCC2=C1C(c1cc(Br)cc(Br)c1)c1c([nH][nH]c1=O)N2` (racemic), the GI50 in assay [1] and in assay [2] was > 10000 nM in each case.

Regarding `COc1cc(C2C3=C(COC3=O)Nc3nc(SC)nc(N)c32)cc(OC)c1OC` (racemic), the concentration for 50% growth inhibition (GI50) in assay [1] came out at 125 nM; in assay [2], 170 nM.

Turning to `CSc1nc(N)c2c(n1)NC1=C(C(=O)OC1)C2c1cc(Br)cc(Br)c1` (racemic), the GI50 in assay [1] is 561 nM; in assay [2] it was 1020 nM.

As to `COc1cc(C2C3=C(COC3=O)Nc3[nH]nc(C)c32)cc(OC)c1OC` (racemic), the GI50 in [1] and in assay [2] was 5000 nM throughout.

Consider `COc1cc(C2C3=C(COC3=O)Nc3[nH]nc(C)c32)cc(Br)c1OC` (racemic), for which the GI50 was 750 nM in [1] and 1000 nM in assay [2].

`Cc1n[nH]c2c1C(c1cccc(Br)c1)C1=C(COC1=O)N2` (racemic): the GI50 stood at 3000 nM in assay [1] and 4000 nM in [2].
